Results taken from ChEMBL document CHEMBL1641478, “Structural and biochemical study on the inhibitory activity of derivatives of 5-nitro-furan-2-carboxylic acid for RNase H function of HIV-1 reverse transcriptase” (Bioorg Med Chem, 2011).

What was measured:
[1] = biological target: Human immunodeficiency virus type 1 reverse transcriptase (Human immunodeficiency virus 1, UniProt Q72547); assay: Inhibition RNase H activity of HIV1 reverse transcriptase expressed in Escherichia coli stain BL21(DE3)pLysS
Outline: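 His-tagged p66/p51 RT expressed in E. coli BL21(DE3)pLysS with 1 mM IPTG for 3 h. Substrate: 18-mer RNA labelled with 3′-FAM, annealed to complementary DNA carrying a 5′-BHQ quencher. Reaction used 100 ng RT at 37 °C, with cleavage followed in real time by fluorescence at 488 nm every 150 s. IC50 taken as the concentration halving the cleavage rate relative to control.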

[2] = (§1) Cytotoxicity against human MT4 cells after 3 days by MTT assay; format: cell-based; conditions: MT4 cells
Outline: (§2)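 Cells in RPMI-1640 with 10% FBS: MT-4 seeded at 4 × 10⁵/mL, 293T at 2 × 10⁵/mL. Compound final concentrations 100, 50, 25 and 12.5 µM, 1% DMSO final, plus an untreated control. Incubated 3 days at 37 °C in 5% CO₂. MTT added for 1 h, then solubilized overnight at 4 °C and read at OD570/690. CC50 derived only when viability fell below 50% at 100 µM.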

[3] = Cytotoxicity against human 293T cells after 3 days by MTT assay; format: cell-based, HEK-293T; conditions: for CC50 at 72 h: 293T cells; for CC50: hek-293t, 72 h; outline: as §2
[4] = test system: MT4; assay: as §1; format: cell-based; conditions: mt4, 72 h; outline: as §2

Compound	IC50 [1] [µM]	CC50 at 72 h [2] [µM]	CC50 at 72 h [3] [µM]	CC50 [4]	CC50 [3]
CC(C)OC(=O)COC(=O)c1ccc([N+](=O)[O-])o1	13.2	> 100	> 100	–	–
CC(C)(C)NC(=O)COC(=O)c1ccc([N+](=O)[O-])o1	18	> 100	> 100	–	–
CCC(C)(C)NC(=O)COC(=O)c1ccc([N+](=O)[O-])o1	5.8	> 100	> 100	–	–
O=C(COC(=O)c1ccc([N+](=O)[O-])o1)NCC1CCCO1 (stereo not given)	4.2	> 100	> 100	–	–
O=C(COC(=O)c1ccc([N+](=O)[O-])o1)NC1Cc2ccccc2C1	5.5	> 100	> 100	–	–
O=C(COC(=O)c1ccc([N+](=O)[O-])o1)NC1CCc2ccccc21 (stereo not given)	6.1	> 100	> 100	–	–
O=C(COC(=O)c1ccc([N+](=O)[O-])o1)NC1CCCc2ccccc21 (stereo not given)	4.3	> 100	> 100	–	–
O=C(OCC(=O)N(Cc1ccccc1)CC1CCCO1)c1ccc([N+](=O)[O-])o1 (stereo not given)	7.7	> 100	> 100	–	–
O=C(OCC(=O)N(Cc1ccc(O)cc1)CC1CCCO1)c1ccc([N+](=O)[O-])o1 (stereo not given)	5	> 100	> 100	–	–
CC(=O)COC(=O)c1ccc([N+](=O)[O-])o1	7.1	> 100	> 100	–	–
CC(C)(C)NC(=O)COC(=O)c1ccccc1[N+](=O)[O-]	> 50	–	–	–	–
CC(C)(C)NC(=O)COC(=O)c1cccc([N+](=O)[O-])c1	> 50	–	–	–	–
CC(C)(C)NC(=O)COC(=O)c1ccc([N+](=O)[O-])cc1	> 50	–	–	–	–
CC(C)(C)N(Cc1ccccc1)C(=O)COC(=O)c1cc([N+](=O)[O-])cc([N+](=O)[O-])c1	> 50	–	–	–	–
CC(C)(C)N(Cc1ccccc1)C(=O)COC(=O)c1ccco1	> 50	–	–	–	–
CC(C)(C)NC(=O)COC(=O)c1ccc(Br)o1	> 50	–	–	–	–
CC(C)(C)NC(=O)COC(=O)c1ccc(C(=O)c2ccccc2)o1	> 50	–	–	–	–
CC(C)(C)NC(=O)COC(=O)c1ccno1	> 50	–	–	–	–

Compound	IC50 [1] [µM]	CC50 at 72 h [2] [µM]	CC50 at 72 h [3] [µM]	CC50 [4]	CC50 [3]
CC(C)(C)NC(=O)COC(=O)c1ccc(-c2ccccc2[N+](=O)[O-])o1	> 50	–	–	–	–
CC(C)(C)NC(=O)COC(=O)c1ccc(-c2cccc([N+](=O)[O-])c2)o1	> 50	–	–	–	–
CC(C)(C)NC(=O)COC(=O)c1ccc(-c2ccc([N+](=O)[O-])cc2)o1	> 50	–	–	–	–
CC(C)(C)NC(=O)COC(=O)c1ccc([N+](=O)[O-])s1	2.8	> 100	> 100	–	–
CCC(C)(C)NC(=O)COC(=O)c1ccc([N+](=O)[O-])s1	5.8	–	–	–	–
CCC(C)(C)N(Cc1ccc([N+](=O)[O-])cc1)C(=O)COC(=O)c1ccc([N+](=O)[O-])s1	33.5	–	–	–	–
CCC(C)(C)N(Cc1cccc([N+](=O)[O-])c1)C(=O)COC(=O)c1ccc([N+](=O)[O-])s1	25.8	–	–	–	–
CC(=O)COC(=O)c1ccc([N+](=O)[O-])s1	9.5	–	–	–	–
CC(C)(C)C(=O)COC(=O)c1ccc([N+](=O)[O-])s1	5.7	–	–	–	–
COC(=O)CNC(=O)c1ccc([N+](=O)[O-])o1	> 50	–	–	–	–
CCOC(=O)[C@H](C)NC(=O)c1ccc([N+](=O)[O-])o1	> 50	–	–	–	–
CCOC(=O)[C@H](CC(C)C)NC(=O)c1ccc([N+](=O)[O-])o1	> 50	–	–	–	–
CCOC(=O)[C@H](Cc1ccccc1)NC(=O)c1ccc([N+](=O)[O-])o1	> 50	–	–	–	–
CCOC(=O)[C@H](Cc1ccc(O)cc1)NC(=O)c1ccc([N+](=O)[O-])o1	> 50	–	–	–	–
CCOC(=O)[C@@H](NC(=O)c1ccc([N+](=O)[O-])o1)c1ccccc1	> 50	–	–	–	–
O=C(OCCc1ccc([N+](=O)[O-])cc1)c1ccc([N+](=O)[O-])o1	2.1	28	36	–	–
CN(OC(=O)c1ccc([N+](=O)[O-])o1)C(=O)c1ccc([N+](=O)[O-])o1	2.7	86	> 100	–	–

More lines, main results first:

IC50 [1] [µM]	Compound	CC50 at 72 h [2] [µM]	CC50 at 72 h [3] [µM]	CC50 [4]	CC50 [3]
0.9	CC(C)(C)N(Cc1ccccc1)C(=O)COC(=O)c1ccc([N+](=O)[O-])o1	> 100	> 100	–	–
8.2	CC(C)(NC(=O)COC(=O)c1ccc([N+](=O)[O-])o1)c1ccccc1	> 100	> 100	–	–
4.3	CC(C)(Cc1ccccc1)NC(=O)COC(=O)c1ccc([N+](=O)[O-])o1	> 100	> 100	–	–
14.2	CC(C)(C)N(CCc1ccccc1)C(=O)COC(=O)c1ccc([N+](=O)[O-])o1	> 100	67	–	–
> 50	CC(C)(C)N(CCCc1ccccc1)C(=O)COC(=O)c1ccc([N+](=O)[O-])o1	–	–	Not Active	Not Active
> 50	CC(C)(C)N(CCC(=O)c1ccccc1)C(=O)COC(=O)c1ccc([N+](=O)[O-])o1	–	–	Not Active	Not Active
6.9	CC(C)(C)N(Cc1ccc([N+](=O)[O-])cc1)C(=O)COC(=O)c1ccc([N+](=O)[O-])o1	> 100	> 100	–	–
9.8	CC(C)(C)N(Cc1cccc([N+](=O)[O-])c1)C(=O)COC(=O)c1ccc([N+](=O)[O-])o1	> 100	78	–	–
8.7	CC(=O)Oc1ccc(CN(C(=O)COC(=O)c2ccc([N+](=O)[O-])o2)C(C)(C)C)cc1	> 100	> 100	–	–
12.8	CC(=O)Oc1ccccc1CN(C(=O)COC(=O)c1ccc([N+](=O)[O-])o1)C(C)(C)C	> 100	> 100	–	–
7.5	COc1ccc(CN(C(=O)COC(=O)c2ccc([N+](=O)[O-])o2)C(C)(C)C)cc1	> 100	> 100	–	–
> 50	CC(C)(C)N(Cc1ccc(OCc2ccccc2)cc1)C(=O)COC(=O)c1ccc([N+](=O)[O-])o1	–	–	Not Active	Not Active
8.5	CC(C)(C)N(Cc1ccc(F)cc1)C(=O)COC(=O)c1ccc([N+](=O)[O-])o1	> 100	> 100	–	–
8	CC(C)(C)N(Cc1ccc(C(F)(F)F)cc1)C(=O)COC(=O)c1ccc([N+](=O)[O-])o1	71	36	–	–
8.5	CC(C)(C)N(Cc1cccc(C(F)(F)F)c1)C(=O)COC(=O)c1ccc([N+](=O)[O-])o1	> 100	68	–	–
9	CC(C)(C)N(Cc1ccccc1C(F)(F)F)C(=O)COC(=O)c1ccc([N+](=O)[O-])o1	95	65	–	–
6.8	CC(C)(C)N(Cc1c(F)c(F)c(F)c(F)c1F)C(=O)COC(=O)c1ccc([N+](=O)[O-])o1	> 100	83	–	–
21.9	CC(C)(C)C(=O)COC(=O)c1ccc([N+](=O)[O-])o1	> 100	> 100	–	–
